Test results published in ChEMBL document CHEMBL1155469, “Peptide nucleic acids conjugated to short basic peptides show improved pharmacokinetics and antisense activity in adipose tissue” (J Med Chem, 2010).
Each block holds one molecule with its values, some of them ahead of it. Active and inactive are the calls of the source. The calls are words filed in the database; no cut-off is given here.

How the values were obtained:
Mus musculus [1] = test: Acute toxicity in Balb/C mouse assessed as change in body weight at 2.5 to 12.5 mg/kg, ip administered BID for 5 days measured 48 hrs after last dose; format: organism-based; set-up: dose 2.5-12.5 mg/kg, route intraperitoneal; conditions: in vivo
Outline: (§1)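 Male Balb/c mice aged 6–8 weeks, n=4 per group, dosed i.p. with compound suspended in PBS and filter sterilized, 10 ul/g body weight. Body weight tracked throughout the live phase. Under isoflurane anaesthesia, terminal cardiac-puncture bleed; serum taken for transaminases and other chemistries. Sacrifice by cervical dislocation 48 h after last dose, with liver and spleen weighed at necropsy. Kidneys examined by histopathology.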

Mus musculus [2] = test: Inhibition of PTEN expression in Balb/C mouse adipose tissue assessed as increase in mRNA levels at 2.5 to 12.5 mg/kg, ip administered BID for 5 days measured 48 hrs after last dose by […]; format: functional, organism-based
Outline: (§2)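 Male Balb/c mice, n=4 per group, dosed i.p. in PBS and sacrificed 48 h after last dose. Liver, kidney and adipose tissue homogenised at once in 4 M guanidine isothiocyanate, 25 mM EDTA, 50 mM Tris-HCl pH 6. RNA purified on columns and run by fluorescence-based quantitative RT-PCR. Target transcript levels normalised to cyclophilin A and expressed relative to saline-treated controls.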

Mus musculus [3] = test: Acute toxicity in Balb/C mouse assessed as change in organ weight at 2.5 to 12.5 mg/kg, ip administered BID for 5 days measured 48 hrs after last dose; format: organism-based; set-up: dose 2.5-12.5 mg/kg, route intraperitoneal; conditions: in vivo; outline: as §1
Mus musculus [4] = test: Acute toxicity in Balb/C mouse assessed as change in serum chemistry at 2.5 to 12.5 mg/kg, ip administered BID for 5 days measured 48 hrs after last dose; format: organism-based; set-up: dose 2.5-12.5 mg/kg, route intraperitoneal; conditions: in vivo; outline: as §1
Mus musculus [5] = test: Inhibition of PTEN expression in Balb/C mouse kidney assessed as increase in mRNA levels at 2.5 to 12.5 mg/kg, ip administered BID for 5 days measured 48 hrs after last dose […]; format: functional, organism-based; outline: as §2
Mus musculus [6] = test: Inhibition of PTEN expression in Balb/C mouse liver assessed as increase in mRNA levels at 2.5 to 12.5 mg/kg, ip administered BID for 5 days measured 48 hrs after last dose […]; format: functional, organism-based; outline: as §2
[7] = Drug level in Balb/C mouse kidney at 40 mg/kg, ip administered thrice a week for 2 weeks measured 48 hrs after last dose; format: ADME, organism-based; set-up: dose 40 mg/kg, route intraperitoneal; conditions: read-out: Drug uptake
Outline: (§3)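 Male Balb/c mice, 6–8 wk, n=4/group, dosed i.p. in PBS 3x/wk for 2 wk at 40 mg/kg and killed 48 h after the last dose. Liver, kidney and adipose tissue were homogenized in SDS extraction buffer and diluted to 0.2 mg tissue/mL. They were hybridized with a digoxigenin/biotin cutting probe, captured on NeutrAvidin, and digested with nuclease S1. Anti-digoxigenin-AP fluorescence was read and quantified against a 0.1–100 nM standard ladder, in quadruplicate.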

Mus musculus [8] = test: Inhibition of PTEN expression in Balb/C mouse kidney at 10 to 40 mg/kg, ip administered thrice a week for 2 weeks measured 48 hrs after last dose
[9] = Drug level in Balb/C mouse liver at 40 mg/kg, ip administered thrice a week for 2 weeks measured 48 hrs after last dose; format: ADME, organism-based; set-up: dose 40 mg/kg, route intraperitoneal; conditions: read-out: Drug uptake; outline: as §3
Mus musculus [10] = test: Toxicity in Balb/C mouse assessed as change in serum ALT levels at 10 to 40 mg/kg, ip administered thrice a week for 2 weeks measured 48 hrs after last dose; format: organism-based; set-up: dose 10-40 mg/kg, route intraperitoneal; conditions: in vivo
Outline: (§4)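 Male Balb/c mice, 6–8 wk, n=4/group, received compound i.p. in PBS (10 ul/g) 3x/wk for 2 wk. Body weight was monitored throughout. At 48 h after the last dose, mice were anesthetized with isoflurane and bled by cardiac puncture. Serum AST, ALT, BUN, bilirubin, glucose and triglycerides were compared with the saline group. ALT rise below 2x normal was counted as absent.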

Mus musculus [11] = test: Toxicity in Balb/C mouse assessed as change in serum AST levels at 10 to 40 mg/kg, ip administered thrice a week for 2 weeks measured 48 hrs after last dose; format: organism-based; set-up: dose 10-40 mg/kg, route intraperitoneal; conditions: in vivo; outline: as §4
Mus musculus [12] = test: Inhibition of PTEN expression in Balb/C mouse white adipose tissue assessed as reduction of full length transcript at 10 to 40 mg/kg, ip administered thrice a week for 2 weeks measured 48 hrs after last dose […]; format: functional, organism-based
Mus musculus [13] = test: Toxicity in Balb/C mouse assessed as change in serum glucose levels at 10 to 40 mg/kg, ip administered thrice a week for 2 weeks measured 48 hrs after last dose; format: organism-based; set-up: dose 10-40 mg/kg, route intraperitoneal; conditions: in vivo; outline: as §4
Mus musculus [14] = test: Toxicity in Balb/C mouse assessed as change in serum triglyceride levels at 10 to 40 mg/kg, ip administered thrice a week for 2 weeks measured 48 hrs after last dose; format: organism-based; set-up: dose 10-40 mg/kg, route intraperitoneal; conditions: in vivo; outline: as §4
Mus musculus [15] = test: Toxicity in Balb/C mouse assessed as change in blood urea nitrogen levels at 10 to 40 mg/kg, ip administered thrice a week for 2 weeks measured 48 hrs after last dose; format: organism-based; set-up: dose 10-40 mg/kg, route intraperitoneal; conditions: in vivo; outline: as §4
Mus musculus [16] = test: Inhibition of PTEN expression in Balb/C mouse liver at 10 to 40 mg/kg, ip administered thrice a week for 2 weeks measured 48 hrs after last dose by Western blot analysis; format: functional, organism-based
Outline: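 Male Balb/c mice, 6–8 wk, n=4/group, dosed i.p. in PBS 3x/wk for 2 wk and killed 48 h after the last dose. Tissue was homogenized in RIPA buffer with protease inhibitors, and protein was measured by Lowry assay. Lysates were run on 10% PAGE and blotted to PVDF. Blots were probed with rabbit anti-PTEN (1:1000) and HRP anti-rabbit (1:2500), with ECL detection.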

Mus musculus [17] = test: Toxicity in Balb/C mouse assessed as change in serum bilirubin levels at 10 to 40 mg/kg, ip administered thrice a week for 2 weeks measured 48 hrs after last dose; format: organism-based; set-up: dose 10-40 mg/kg, route intraperitoneal; conditions: in vivo; outline: as §4
[18] = Drug level in Balb/C mouse adipose tissue at 40 mg/kg, ip administered thrice a week for 2 weeks measured 48 hrs after last dose; format: ADME, organism-based; set-up: dose 40 mg/kg, route intraperitoneal; conditions: read-out: Drug uptake; outline: as §3
Mus musculus [19] = test: Toxicity in Balb/C mouse assessed as change in body weight at 10 to 40 mg/kg, ip administered thrice a week for 2 weeks measured 48 hrs after last dose; format: organism-based; set-up: dose 10-40 mg/kg, route intraperitoneal; conditions: in vivo; outline: as §4

SMILES: Cc1cn(CC(=O)N(CCNC(=O)CN(CCNC(=O)[C@H](CCCNC(=N)N)N(CCNC(=O)[C@H](CCCNC(=N)N)NC(=O)[C@H](CCCCNC(=N)N)NC(=O)[C@H](Cc2ccccc2)NC(=O)[C@H](CCCCNC(=N)N)NC(=O)[C@H](CCCCNC(=N)N)NC(=O)[C@H](CCCCNC(=N)N)NC(=O)[C@H](C)NC(=O)[C@H](CCCNC(=N)N)NC(=O)[C@H](CCCCNC(=N)N)NC(=O)[C@H](Cc2ccccc2)NC(=O)[C@H](C)NC(=O)[C@H](CCCNC(=N)N)NC(=O)[C@H](CCCCNC(=N)N)NC(=O)CN)C(=O)Cn2cc(C)c(=O)[nH]c2=O)C(=O)Cn2ccc(N)nc2=O)CC(=O)NCCN(CC(=O)NCCN(CC(=O)NCCN(CC(=O)NCCN(CC(=O)NCCN(CC(=O)NCCN(CC(=O)NCCN(CC(=O)NCCN(CC(=O)NCCN(CC(=O)NCCN(CC(=O)NCCN(CC(=O)NCCN(CC(=O)NCCN(CC(=O)N[C@@H](CCCCN)C(N)=O)C(=O)Cn2cnc3c(N)ncnc32)C(=O)Cn2ccc(N)nc2=O)C(=O)Cn2cnc3c(N)ncnc32)C(=O)Cn2cc(C)c(=O)[nH]c2=O)C(=O)Cn2ccc(N)nc2=O)C(=O)Cn2cc(C)c(=O)[nH]c2=O)C(=O)Cn2cnc3c(N)ncnc32)C(=O)Cn2ccc(N)nc2=O)C(=O)Cn2cnc3c(N)ncnc32)C(=O)Cn2ccc(N)nc2=O)C(=O)Cn2cnc3c(=O)[nH]c(N)nc32)C(=O)Cn2cnc3c(N)ncnc32)C(=O)Cn2ccc(N)nc2=O)c(=O)[nH]c1=O
Activity (Mus musculus [1]): Non-toxic | Activity (Mus musculus [2]): inactive | Activity (Mus musculus [3]): Non-toxic | Activity (Mus musculus [4]): Non-toxic | Activity (Mus musculus [5]): inactive | Activity (Mus musculus [6]): inactive

concentration at 48 h [7]: 355 µM | concentration at 48 h [9]: 28 µM | concentration at 48 h [18]: 4 µM
SMILES: Cc1cn(CC(=O)N(CCNC(=O)CN(CCNC(=O)[C@H](CCCCN)N(CCNC(=O)[C@H](CCCCN)NC(=O)[C@@H](N)CCCCN)C(=O)Cn2cc(C)c(=O)[nH]c2=O)C(=O)Cn2ccc(N)nc2=O)CC(=O)NCCN(CC(=O)NCCN(CC(=O)NCCN(CC(=O)NCCN(CC(=O)NCCN(CC(=O)NCCN(CC(=O)NCCN(CC(=O)NCCN(CC(=O)NCCN(CC(=O)NCCN(CC(=O)NCCN(CC(=O)NCCN(CC(=O)NCCN(CC(=O)N[C@@H](CCCCN)C(N)=O)C(=O)Cn2cnc3c(N)ncnc32)C(=O)Cn2ccc(N)nc2=O)C(=O)Cn2cnc3c(N)ncnc32)C(=O)Cn2cc(C)c(=O)[nH]c2=O)C(=O)Cn2ccc(N)nc2=O)C(=O)Cn2cc(C)c(=O)[nH]c2=O)C(=O)Cn2cnc3c(N)ncnc32)C(=O)Cn2ccc(N)nc2=O)C(=O)Cn2cnc3c(N)ncnc32)C(=O)Cn2ccc(N)nc2=O)C(=O)Cn2cnc3c(=O)[nH]c(N)nc32)C(=O)Cn2cnc3c(N)ncnc32)C(=O)Cn2ccc(N)nc2=O)c(=O)[nH]c1=O
inhibition (Mus musculus [8]): inactive | Activity (Mus musculus [10]): Non-toxic | Activity (Mus musculus [11]): Non-toxic | Activity (Mus musculus [12]): inactive | Activity (Mus musculus [13]): Non-toxic | Activity (Mus musculus [14]): Non-toxic | Activity (Mus musculus [15]): Non-toxic | inhibition (Mus musculus [16]): inactive | Activity (Mus musculus [17]): Non-toxic | Activity (Mus musculus [19]): Non-toxic
